Hits are enriched below; roughly 2.3% of the tested compounds scored in any of these assays.
UBC13 inh = blocks human UBC13 polyubiquitin chain formation; P61088; TR-FRET; inhibition, % at 20 µM; 0.47% of 330,000 active; in the data active means inhibition above about 45%, passing the limit was not always enough; inconclusive means no clear call, values can overlap the other calls
Target sequence (P61088 whole entry, looked up): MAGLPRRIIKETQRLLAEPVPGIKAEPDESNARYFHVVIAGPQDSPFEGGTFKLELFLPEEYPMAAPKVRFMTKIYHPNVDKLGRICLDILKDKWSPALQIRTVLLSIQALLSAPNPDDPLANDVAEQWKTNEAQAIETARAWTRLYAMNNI
UCH37 inh = inhibitors of human deubiquitinating enzyme UCH37; Q9Y5K5; purified proteasome/UCH37, Ub-AMC cleavage fluorescence; inhibition, % (concentration not given with the values); 0.33% of 330,000 active;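 active means mean inhibition over replicate wells above about 20%, limit read from the data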;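 further: 0% = compound-free wells with enzyme and 100% = wells lacking proteasome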
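assay system = human UCH37 enzyme supplied as purified proteasome complex | amount = proteasome at 0.15 nM in the dispensed enzyme solution | schedule = 30 min compound-proteasome preincubation then 25 min substrate reaction, room temperature | measured by = fluorescence, ex 355 nm, em 460 nm | benchmarks = no-proteasome wells (full inhibition) and compound-free wells (no inhibition)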
PP5 primary = PP5 (human) phosphatase inhibition; P53041; purified PP5c, OMFP substrate fluorescence; inhibition, % at 6.7 µM; 0.18% of 320,000 active; AID 1987;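 active means inhibition above the campaign's mean inhibition across all tested compounds plus 3 SD, cut at about 9.5% in these data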;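 further: 0% = DMSO only and 100% = 100 µM cantharidin control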
Target sequence (P53041 whole entry, looked up): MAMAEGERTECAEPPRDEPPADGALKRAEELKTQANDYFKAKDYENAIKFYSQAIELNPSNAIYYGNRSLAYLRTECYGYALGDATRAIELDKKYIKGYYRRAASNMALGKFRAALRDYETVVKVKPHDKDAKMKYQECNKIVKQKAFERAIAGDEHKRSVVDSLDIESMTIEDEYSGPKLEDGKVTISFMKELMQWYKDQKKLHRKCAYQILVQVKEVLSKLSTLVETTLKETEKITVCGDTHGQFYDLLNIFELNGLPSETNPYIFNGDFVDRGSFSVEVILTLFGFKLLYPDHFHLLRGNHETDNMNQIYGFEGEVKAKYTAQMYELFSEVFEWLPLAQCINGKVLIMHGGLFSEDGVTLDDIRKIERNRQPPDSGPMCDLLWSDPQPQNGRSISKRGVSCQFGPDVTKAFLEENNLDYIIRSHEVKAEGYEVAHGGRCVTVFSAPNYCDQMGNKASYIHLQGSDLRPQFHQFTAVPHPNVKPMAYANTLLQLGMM
PREPL inh = inhibitors of human prolyl oligopeptidase-like enzyme PREPL | Q4J6C6 | recombinant PREPL, fluorescence polarization activity-based probe | inhibition, % at 5.96 µM | 0.68% of 320,000 active; in the data active means inhibition above about 43%;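 further: 0% = enzyme with DMSO and 100% = wells lacking enzyme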
Fh CTSL1 inh = cathepsin L1 inhibition, PFM18AAP counter-screen. AID 1906. inhibition, % at 5.96 µM. 0.49% of 300,000 active. recombinant F. hepatica cathepsin L1, Z-Leu-Arg-MCA fluorescence;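 active means inhibition above the mean of all tested compounds plus 3 SD, set per screening campaign, cut at about 17% in these data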;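 further: 0% = plate median of test compound wells and 100% = 1 µM Z-Phe-Ala-diazomethylketone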
PP1 counter = PP1-alpha (human) inhibition in PP5 counter-screen; P62136; 0.9% of 320,000 active; inhibition, % at 6.7 µM; purified PP1alpha, OMFP fluorescence; AID 2235;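 active means inhibition above the mean inhibition of all tested compounds plus 3 SD, computed separately for each screening campaign, cut at about 15% in these data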
PP1 confirm = human PP1 phosphatase inhibition, confirmation. shares compounds with PP1 counter. purified PP1alpha, OMFP substrate fluorescence. inhibition, % at 6.7 µM. 52% of 1,900 active;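 active means mean PP1 inhibition above a set limit taken from the earlier primary screen, cut at about 15% in these data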
PP5 inh counter = counter-screen for PP1 inhibitors: human PP5 phosphatase inhibition; AID 2360; 4% of 1,900 active; inhibition, % at 6.7 µM; purified PP5c, OMFP fluorescence; shares compounds with PP1 counter;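 active means mean PP5 inhibition over triplicate wells above about 9.5% taken from the earlier PP1 screen, limit read from the data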
Starred values were filed as active, the others as inactive; ? = inconclusive; / = no result shown.

SMILES	UBC13 inh	UCH37 inh	PP5 primary	PREPL inh	Fh CTSL1 inh	PP1 counter	PP1 confirm	PP5 inh counter
O=C(CSc1nc2ccccc2c(=O)n1Cc1ccccc1)Nc1ccc(Br)cc1C(=O)O	-5	0	3	-2	-2	20*	15*	4
O=C(CCNc1ccc(Cc2ccncc2)cc1)c1ccc([N+](=O)[O-])cc1	1	5	-1	22	4	18*	5	-1
CC(C)C1Cc2c(sc(NC(=S)NC(=O)c3ccccc3)c2C#N)CO1 (stereo not given)	-2	4	2	-4	1	-2	/	/
COc1ccc(CN2C(=O)CSC2=NN=Cc2ccccc2)cc1	/	5	/	/	/	/	/	/
Cc1ccc(-n2c(O)c(/C=N/NC(=O)C3COc4ccccc4O3)c3ccccc3c2=O)cc1 (stereo not given)	-10	-2	-1	19	-1	19*	27*	-2
NC(=O)COc1ccc(C=NNC(=O)C2CCCN2S(=O)(=O)c2ccc(Cl)cc2)cc1 (stereo not given)	/	1	/	/	/	/	/	/
CC(=O)Nc1ccc(Nc2nc(-c3ccccc3)nc3ccccc23)cc1	6	-86	1	10	-3	7	/	/
COc1ccc(Br)cc1C=NNC(=O)CN1CCCCC1	/	6	/	/	/	/	/	/
COc1cc(Br)cc(Br)c1OCC(=O)NN=Cc1c(C)n(C)n(-c2ccccc2)c1=O	/	1	/	/	/	/	/	/
O=c1c2ccccc2nc2n1CCC2	-6	12	8	14	0	52*	48*	1
Cc1cc(C)n(-c2nc(Nc3ccccc3C)nc(-n3nc(C)cc3C)n2)n1	2	-2	4	17	1	36*	38*	-2
CC1=NN(c2nc(-c3ccccc3)cs2)C(=O)C1	-23	5	1	8	1	20*	0	10*
Cc1ccc(CN2CCN(/N=C/c3cc(Br)ccc3O)CC2)cc1	1	/	3	6	-1	35*	-4	-7
Cn1c(=O)c(C(=O)NNC(=O)c2ccccc2F)c(O)c2ccccc21	14	-6	-1	-4	-1	18*	6	-4
Cc1nnc(NC(=O)c2c(-c3ccccc3)noc2C)s1	0	5	0	7	-3	-3	/	/
Cc1ccccc1CCN(C(=O)Cn1nnc2ccccc21)C(C(=O)NCC1CCCO1)c1nc2ccccc2n1C (stereo not given)	-17	6	1	6	-2	18*	36*	-3
CC1(C)CC(=O)c2c(O)cc(OCC(=O)N3CCN(c4ccccc4)CC3)cc2O1	9	2	3	13	5	20*	-2	-5
O=C(Cc1ccc(Cl)cc1)Nc1ccc2oc(=O)ccc2c1	22	-21	0	-7	-3	0	/	/
O=C(Nc1ccc(N2CCOCC2)c(S(=O)(=O)Nc2ccccc2Cl)c1)c1ccc(F)cc1	-31	2	/	9	/	/	/	/
COc1ccccc1NCC(=O)NN=Cc1c(O)ccc2ccccc12	/	-29	/	/	/	/	/	/
CC(=NNC(=O)c1ccccc1)c1ccc(NC(=O)C(F)(F)F)cc1	/	2	/	/	/	/	/	/
COc1cc(C=NN2CCN(c3ccccc3)CC2)ccc1OC(C)=O	/	3	/	/	/	/	/	/
Cc1ccc(C)c(S(=O)(=O)Nc2ccc(O)c(Sc3ncn[nH]3)c2)c1	3	1	2	2	1	-4	/	/
COc1ccc(C(c2oc(CO)cc(=O)c2O)c2oc(CO)cc(=O)c2O)cc1OC	-5	3	-2	9	0	0	/	/
NC(=O)C1CCN(c2ccc3c(c2)S(=O)(=O)c2ccccc2C3=O)CC1	-42	2	-3	4	-1	2	/	/
SMILES	UBC13 inh	UCH37 inh	PP5 primary	PREPL inh	Fh CTSL1 inh	PP1 counter	PP1 confirm	PP5 inh counter
O=C(Nc1ccc(N2CCCC2)cc1)c1ccc(Br)cc1	2	1	1	40	-3	24*	-9	1
O=C(NN=Cc1cccnc1)c1ccc2c(c1)OCO2	/	0	/	/	/	/	/	/
COCCNC(=O)c1onc(CSc2ccc(C)c(C)c2)c1C(=O)O	-3	4	0	5	3	3	/	/
O=C(Nc1ccccc1Oc1cccnc1)C1CCCN(Cc2ccc(F)cc2)C1 (stereo not given)	2	5	0	6	0	50*	-2	-3
Cc1ccc(S(=O)(=O)Nc2ccc(O)c(Sc3ncn[nH]3)c2)cc1	5	1	3	10	-6	-7	/	/
O=C1NC[C@@H](Cc2cccc3ccccc23)N(CCCCC2CCCCC2)C1=O	0	/	5	-71	3	21*	3	2
O=C(NCC1CCCC(CNC(=O)Nc2ccc(Cl)cn2)C1)Nc1ccc(Cl)cn1 (stereo not given)	7	0	6	-10	-2	19*	13	5
O=C(Nc1ccc(F)cc1)Nc1ccc(N2CCCC2)c(S(=O)(=O)Nc2ccccc2Cl)c1	-2	4	2	22	6	24*	10	5
O=C(CCN1C(=O)/C(=C/c2ccccc2Cl)SC1=S)NC1C=CS(=O)(=O)C1 (stereo not given)	14	5	-1	24	0	24*	24*	-1
O=C(Nc1ccc(Cl)c(Cl)c1)Nc1ccc(N2CCCC2)c(S(=O)(=O)Nc2ccccc2Cl)c1	-15	2	3	17	4	18*	14	0
CCOC(=O)NN=Cc1c(F)cccc1F	/	2	/	/	/	/	/	/
COc1ccc([C@H]2Oc3cc(O)cc(O)c3C(=O)C2[C@@H]2C(=O)c3c(O)cc(O)cc3O[C@@H]2c2ccc(OC)cc2)cc1 (stereo not given in full)	-6	/	5	-1	4	25*	8	4
O=C(N/N=C/c1ccc(O)cc1O)c1ccc(NC(=O)C2CCCCC2)cc1	-6	/	2	4	7	50*	36*	-3

From PubChem BioAssay
